In the library only some 2% were active in any assay of this set; here they are far more common.
MEX-5 binding – C. elegans MEX-5 TCR-2 RNA binding activity; Q9XUB2; MEX-5/FITC-TCR2 RNA binding, fluorescence polarization; stronger effect = lower value; activity score (negative = inhibition of binding), % at 10 µM; hit rate 0.38% among 300,000;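 active means inhibition past about -25% in most replicates, and total fluorescence under double the plate's negative control median, limit read from the data; inconclusive means replicates evenly split on the limit, or fluorescence at least double controls; inactive means too little inhibition in most replicates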
EBV gp42 block – blocks Epstein-Barr virus glycoprotein 42 binding; hit rate 0.42% among 220,000; inhibition, % (tested at 21.74 µM); AID 1085; Fluorescence polarization binding assay, mP read-out; Q1HVG2
Runt-CBFb FRET – blocks binding of human RUNX1 Runt domain to CBFb; Cerulean-Runt/Venus-CBFb FRET ratio 530/480, 1 h; inhibition, % at 20 µM; hit rate 0.46% among 220,000; AID 1496;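 active means inhibition over about 50% at 20 µM in the single-dose screen, limit read from the data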
Target sequence (Q01196 whole entry, looked up, the tested form may be a part): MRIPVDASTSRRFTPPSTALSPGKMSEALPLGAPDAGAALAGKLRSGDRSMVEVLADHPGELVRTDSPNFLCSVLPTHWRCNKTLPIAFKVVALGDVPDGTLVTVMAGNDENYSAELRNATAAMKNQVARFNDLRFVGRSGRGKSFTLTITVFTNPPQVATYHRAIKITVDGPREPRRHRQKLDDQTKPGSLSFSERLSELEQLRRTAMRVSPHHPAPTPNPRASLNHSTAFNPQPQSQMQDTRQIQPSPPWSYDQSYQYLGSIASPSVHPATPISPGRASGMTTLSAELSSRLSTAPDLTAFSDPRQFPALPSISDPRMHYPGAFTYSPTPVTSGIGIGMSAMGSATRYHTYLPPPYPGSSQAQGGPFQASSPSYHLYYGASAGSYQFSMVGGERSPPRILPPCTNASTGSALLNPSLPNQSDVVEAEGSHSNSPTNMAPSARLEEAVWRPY
Target sequence (Q13951 whole entry, looked up, the tested form may be a part): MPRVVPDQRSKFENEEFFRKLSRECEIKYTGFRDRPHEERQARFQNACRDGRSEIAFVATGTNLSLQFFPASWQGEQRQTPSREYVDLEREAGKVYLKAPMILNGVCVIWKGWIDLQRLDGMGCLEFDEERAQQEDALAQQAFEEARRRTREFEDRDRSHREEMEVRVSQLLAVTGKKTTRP
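Doses: 20 µM compound in 1% DMSO | Material: Cerulean-labeled Runt domain protein | Amount: Each fluorescent fusion protein 100 nM | Schedule: Two 1 h room-temperature incubations shielded from light | Measured by: FRET fluorescence | Evaluation: Loss of energy transfer signal | Controls: Unlabeled CBFb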
RanGTP-Impb inh – inhibitors of RanGTP-importin-beta interaction, primary screen, biochemical, FRET, CFP-Ran, YFP-importin-beta, homogeneous; cell-free CFP-Ran/YFP-importin-beta FRET ratio; inhibition, % (test concentration not listed); hit rate 1.1% among 300,000; AID 2216;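 active means more than half of the replicate wells show a fall in the fluorescence ratio signal beyond about 16%, limit read from the data, passing the limit was not always enough; inconclusive means exactly half of the replicate wells pass the set limit; inactive means fewer than half of replicates pass the limit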
PKD1 kinase inh – PKD1 (human) kinase inhibition; PKD1 kinase fluorescence polarization assay; Q15139; inhibition, % (no concentration beside the values); AID 797; hit rate 0.056% among 200,000
Runt-SMMHC FRET – blocks binding of human RUNX1 Runt domain to CBFb-SMMHC; Q01196+Q13951; Cerulean-Runt/Venus-CBFb-SMMHC FRET ratio 530/480, 1 h; inhibition, % at 20 µM; hit rate 0.74% among 220,000; AID 1434;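 active means mean inhibition across duplicate retests at 20 µM reaching about 50%, limit read from the data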;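 further: inhibitors lower the FRET ratio by blocking Runt binding to CBFb-SMMHC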
YIC counter – counter-screen: alters YIC FRET probe signal | Purified YIC probe, intramolecular FRET ratio YFP/CFP | shares compounds with RanGTP-Impb inh | AID 435026 | IC50, µM | hit rate 40% among 1,000;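 active means fitted half-maximal inhibitory concentration no more than tenfold above the top dose tested; inconclusive means flat fit with 30 to 70% activity, or poor fit; inactive means half-maximal concentration beyond tenfold above the top dose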
Hits are given with their value; i = inactive; ? = inconclusive; nt = not tested or not shown. Unless noted, no stated cut-off is given here; in the data, active means inhibition above about 50%; inactive means the rest.

SMILES | MEX-5 binding | EBV gp42 block | Runt-CBFb FRET | RanGTP-Impb inh | PKD1 kinase inh | Runt-SMMHC FRET | YIC counter
CC1CCCCN1C(=O)COC(=O)C1CCN(S(=O)(=O)c2ccc3c(c2)OCCO3)CC1 (stereo not drawn) | i | nt | nt | i | nt | nt | nt
CCN(CC)c1ccc(CNc2ccc3c(c2)ncn3C(C)(C)C)cc1 | i | nt | nt | i | nt | nt | nt
COc1ccc(C(=O)Nc2ccc(S(=O)(=O)Nc3onc(C)c3C)cc2)cc1 | i | i | i | 27.1 | i | i | i
COC(=O)c1c(C(=O)OC)c2ccccn2c1C(=O)c1ccc([N+](=O)[O-])cc1 | i | nt | nt | i | nt | nt | nt
CC(C)(C)CC(C)(C)NC(=S)Nc1ccc2nc(-c3ccccn3)c(-c3ccccn3)nc2c1 | i | i | i | i | i | i | nt
CCc1ccccc1NC(=O)NNC(=O)CCc1ccc(OC)cc1 | i | nt | nt | i | nt | nt | nt
COc1ccc(C(=O)N/N=C(\C)c2ccc3c(c2)C2C=CCC2C(c2ccccc2)N3)cc1 (stereo not drawn) | nt | i | i | nt | i | i | nt
Cc1ccc(C)c(S(=O)(=O)N2CCCC2CNC(=O)C(=O)NC2CCCC2)c1 (stereo not drawn) | i | nt | nt | i | nt | nt | nt
CCOCCCNC(=S)NCCCNc1nc2cc3c(cc2cc1C#N)OCO3 | i | i | i | 56 | i | 129 | 13
COc1ccccc1N1CCN(C(=O)/C=C/c2ccc(C)cc2)CC1 | i | i | i | 20 | i | i | i
CCC(C)(C)C1CCC2(CC1)NC(=O)N(CC(=O)N(C)Cc1ccc(OC(F)F)cc1)C2=O (stereo not drawn) | i | nt | nt | i | nt | nt | nt
Cc1ccc2nc(NCc3ccccc3)c(C=NCc3ccccc3)c(=O)n2c1 | i | i | i | i | i | i | nt
CC(C)CC(=O)N1CCN(Cc2ccccc2[N+](=O)[O-])CC1 | i | i | i | i | i | i | nt
CC(=O)C(C)n1c(CN2CCN(C(=O)c3ccco3)CC2)nc2c1c(=O)n(C)c(=O)n2C (stereo not drawn) | i | nt | nt | i | nt | nt | nt
COc1cc(OC)cc(C(=O)NCCNc2nc3cc(C)cc(C)c3cc2C#N)c1 | i | nt | nt | 18 | nt | nt | 21
O=C(Nc1cnc2ccccc2c1)c1cccc(-n2cnnn2)c1 | i | i | i | 19 | i | i | i
COC(=O)c1ccc(Cn2cc(Cl)cn2)cc1 | i | i | i | i | i | i | nt
CCOC(=O)N1CCN(/C=C(\C#N)c2nc3ccccc3s2)CC1 | -50 | i | i | 21 | i | i | i
COc1ccccc1-n1cc([C@@H]2C[C@H]3CN(c4ccccc4)C(=O)[C@]34CCCN24)cn1 | i | i | i | i | i | i | nt
COc1cc2cc(C(N)=O)c(N)nc2cc1OC | i | i | 101.4 | 49.2 | i | 79.2 | 10.1
Cc1c(C)c2cc(Cl)c(O)c(CN(C)C)c2oc1=O | i | i | 92.5 | 33.3 | i | 81.4 | 29.1
CN1Cc2c(N3CCOCC3)nc(SCCC#N)c(C#N)c2CC1(C)C | i | i | i | i | nt | i | nt
COCCOC(=O)C1=C(C)NC(=O)NC1c1cccc2ccccc12 (stereo not drawn) | i | nt | nt | 22 | nt | nt | i
O=C(NCc1ccc(F)cc1)C1CC(=O)N(C2CCCCCCC2)C1 (stereo not drawn) | i | nt | nt | i | nt | nt | nt
COCCN(CCOC)C(=O)c1ccc(SCc2ccc(C)cc2)c([N+](=O)[O-])c1 | i | i | i | i | i | i | nt
SMILES | MEX-5 binding | EBV gp42 block | Runt-CBFb FRET | RanGTP-Impb inh | PKD1 kinase inh | Runt-SMMHC FRET | YIC counter
COc1cccc(NC(=O)Nc2ccc3c(c2)N(C)C(=O)CS3)c1 | i | i | i | 20.2 | i | i | i
Cc1ccc(Nc2cc(C)nn2-c2nc(C)cc(C)n2)cc1 | i | i | i | 24 | i | i | i
CCc1ccc(CNc2ccc3c(c2)ncn3C(C)(C)C)cc1 | i | nt | nt | 18 | nt | nt | i
O=C(NNC1=C(C(=O)C(F)(F)F)CCC1)c1cccc(Cl)c1 | i | i | i | i | i | i | nt
CC(NC(=O)/C(C#N)=C/c1ccc(N2CCOCC2)cc1)c1ccccc1 (stereo not drawn) | i | nt | nt | 31 | nt | nt | 11
COCCn1c(=N)c(C(=O)NCc2ccco2)cc2c(=O)n3ccccc3nc21 | nt | i | i | nt | i | i | nt
CCOC(=O)c1ccc(NC(=O)Nc2c(C)nn(C)c2C)cc1 | i | i | i | i | i | i | nt
S=c1[nH]c2ccc3ccccc3c2[nH]1 | i | i | i | 17 | i | i | i
COc1ccc(-c2nc(NC(=O)c3n[nH]c(=O)c4ccccc34)sc2C)cc1 | i | i | i | 22 | i | i | i
CCOc1ccc(N2C(=O)C3C4C=CC(CC4)C3C2=O)c([N+](=O)[O-])c1 (stereo not drawn) | i | i | i | 20 | i | i | i
O=C(Cc1n[nH]c(=O)c2ccccc12)NCc1ccccn1 | i | i | i | 23 | i | i | i
CCN(CC)C(=O)CSc1nnc2nnc3cc(C)ccc3n12 | i | i | i | i | nt | i | nt
COc1ccccc1C(=O)c1cc2ccc(O)cc2oc1=O | i | i | 114.4 | 54.8 | i | 126.6 | 7.12
CCN1CCN(c2cc(=O)n(Cc3ccc(F)cc3)c(=O)[nH]2)CC1 | i | i | i | 28.8 | i | i | i
COCCOC(=O)c1c(C)n(C)c2ccc(OC(=O)c3ccccc3F)cc12 | i | nt | nt | i | nt | nt | nt
CN(C)C(=O)Cn1cnc2c(cnn2-c2ccc(F)cc2)c1=O | i | nt | nt | i | nt | nt | nt
Cc1ccc2[nH]c3c(c2c1)CN(C(=O)CN1CCN(C(=O)c2ccco2)CC1)CC3 | ? | i | i | i | nt | i | nt
O=C1C(=O)N(CCS(=O)(=O)c2ccccc2)c2ccc(Cl)cc21 | i | nt | nt | 39 | nt | nt | i
Cc1ccc(C2C(C#N)=C(N)N(c3cccnc3)C3=C2C(=O)CCC3)c(C)c1 (stereo not drawn) | i | i | i | 30 | i | i | i
CCOC(=O)C1=C(N)Oc2ccc3ccccc3c2C1c1ccc(O)c(OC)c1 (stereo not drawn) | i | nt | nt | 29.2 | nt | nt | i
O=C(N=C1SC2CS(=O)(=O)CC2N1c1ccc(OC(F)(F)F)cc1)C1CC1 (stereo not drawn) | i | nt | nt | i | nt | nt | nt
C=CCNC(=S)NNC(=O)c1ccco1 | i | i | i | i | i | i | nt
COCCCNC(=O)/C(C#N)=C/c1c(N2CCN(c3ccccc3)CC2)nc2ccccn2c1=O | i | nt | nt | 25.7 | nt | nt | 28.8
CCN(Cc1ccccc1)C(=O)CN1C(=O)NC(CC)(c2ccc(F)cc2)C1=O (stereo not drawn) | i | nt | nt | 23 | nt | nt | i
Cc1cccc(/C=N/c2sc3c(c2C#N)CCN(Cc2ccccc2)C3)c1O | i | i | i | 36.4 | i | 125.5 | i
COC(=O)COc1ccc2c(c1)O/C(=C\c1ccco1)C2=O | i | nt | nt | 18 | nt | nt | 29
CCOC(=O)c1c(S(=O)(=O)N2CCN(c3ccc(F)cc3)CC2)c(C)n(C)c1C | i | nt | nt | i | nt | nt | nt
CC(C)(C)c1ccc(C(=O)N/C(=C\c2cccc([N+](=O)[O-])c2)C(=O)Nc2cccc(C(=O)O)c2)cc1 | i | nt | nt | i | nt | nt | nt
Cc1nonc1NC(=O)CSc1nnc(N)s1 | i | nt | nt | i | nt | nt | nt
CC(OC(=O)c1cc2sccc2n1C)C(=O)NCc1cccs1 (stereo not drawn) | i | i | i | i | i | i | nt
